Assay results as given in ChEMBL document CHEMBL3045217, “Factors affecting the synergy of thiabendazole, sodium bicarbonate, and heat to control postharvest green mold of citrus fruit” (J Agric Food Chem, 2008).

Key:
Penicillium digitatum [1] = assay: Fungicidal activity against Penicillium digitatum infected Valenica oranges assessed as fruit weight loss at 600 mg/L treated for 1 min at 20 degC postharvest at 20 hr after fungal conidial inoculation measured after 21 days of storage at 17 degC (water Rvb = 7.98%); type: functional
Fruit [2] = assay: Drug residues in Citrus sinensis cvs. Valencia late (Valencia oranges) at 400 mg/L treated for 1 min at 40 degC postharvest measured after 10 days of storage at 17 degC in presence of 2% SBC by GC analysis; type: ADME
How it was run: (§1)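 'Valencia' oranges were dipped 1 min in TBZ at 600 mg/L (20 °C, ±0.5, 1 or 2% wt/vol SBC), 400 mg/L (40 °C, ±SBC) or 200 mg/L (50 °C, alone), then air-dried. They were sampled at 0, 10 and 20 days at 17 °C. Peel of five fruit was frozen, and 5 g of homogenate was extracted with ethyl acetate/hexane (1/1) plus NaCl. The extract was dried under N2, taken up in acetone and analysed by GC. Results are mg/kg on a whole-fruit basis.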

Penicillium digitatum [3] = assay: (§2) Fungicidal activity against TBZ-resistant Penicillium digitatum infected Nova mandarins assessed as postharvest green mold incidence at 600 mg/L treated for 1 min at 20 degC at 20 hr after fungal conidial inoculation measured after 5 days of storage at 20 degC in presence of 1% SBC (water Rvb = 83.3%); type: functional
Penicillium digitatum [4] = assay: Fungicidal activity against TBZ-resistant Penicillium digitatum infected Valencia oranges assessed as postharvest green mold incidence at 600 mg/L treated for 1 min at 20 degC at 20 hr after fungal conidial inoculation measured after 7 days of storage at 20 degC (water Rvb = 96.7%); type: functional
Fruit [5] = assay: Drug residues in Citrus sinensis cvs. Valencia late (Valencia oranges) at 400 mg/L treated for 1 min at 40 degC postharvest measured after 20 days of storage at 17 degC in presence of 0.5% SBC by GC analysis; type: ADME; how it was run: as §1
Penicillium digitatum [6] = assay: Fungicidal activity against Penicillium digitatum infected Valenica oranges assessed as fruit weight loss at 400 mg/L treated for 1 min at 40 degC postharvest at 20 hr after fungal conidial inoculation measured after 14 days of storage at 17 degC in presence of 0.5% SBC (water Rvb = 7.90%); type: functional
Penicillium digitatum [7] = assay: as §2, with “TBZ-sensitive” for “TBZ-resistant”, “2%” for “1%”, “96.7%)” for “83.3%)”; type: functional
How it was run: (§3)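 Fruit were surface-disinfected in 1 g/L hypochlorite for 30 s, rinsed, dried, then wounded twice equatorially (2 mm × 2 mm rod). Inoculation was a 1 min dip in P. digitatum conidia, 1 × 10^5 conidia/mL final. Fruit were held 20 h at 20 °C and 90% RH, dipped 1 min (SBC wt/vol), and air-dried. Storage was 20 °C, 90% RH. Decay incidence (% fruit with lesions) was scored at 5 d for mandarins and 7 d for oranges. Three replicates of 40 fruit were used; arcsin-transformed data were compared by LSD, p ≤ 0.05.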

Penicillium digitatum [8] = assay: Fungicidal activity against TBZ-resistant Penicillium digitatum infected Nova mandarins assessed as postharvest green mold incidence at 600 mg/L treated for 1 min at 20 degC at 20 hr after fungal conidial inoculation measured after 5 days of storage at 20 degC (water Rvb = 100%); type: functional
Penicillium digitatum [9] = assay: as §2, with “TBZ-sensitive” for “TBZ-resistant”, “96.7%)” for “83.3%)”; type: functional; how it was run: as §3
Fruit surface [10] = assay: Drug residues on Citrus sinensis cvs. Salustiana (Salustiana oranges) fruit surface at 600 mg/L treated for 3 min at 50 degC postharvest measured after overnight incubation at 17 degC by GC analysis; type: ADME; conditions: 0.05 h
How it was run: (§4)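 'Salustiana' oranges were washed with water and air-dried. They were dipped 1 or 3 min in TBZ 600 mg/L at 20 or 50 °C, or 1 min in TBZ 600 mg/L plus 2% SBC at 20 °C, then dried overnight at 17 °C in the dark. Surface residue was taken by water extraction and wax residue by chloroform extraction. Inner residue was measured in fruit after both extractions. Extracts were dried under N2, taken up in acetone and analysed by GC. Values are mg/kg on a whole-fruit basis.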

Penicillium digitatum [11] = assay: (§5) Fungicidal activity against TBZ-sensitive Penicillium digitatum infected Nova mandarins assessed as postharvest green mold incidence at 400 mg/L treated for 1 min at 40 degC at 20 hr after fungal conidial inoculation measured after 5 days of storage at 20 degC in presence of 0.5% SBC (water Rvb = 100%); type: functional; how it was run: as §3
Penicillium digitatum [12] = assay: Fungicidal activity against TBZ-sensitive Penicillium digitatum infected Valencia oranges assessed as postharvest green mold incidence at 600 mg/L treated for 1 min at 20 degC at 20 hr after fungal conidial inoculation measured after 7 days of storage at 20 degC (water Rvb = 92.5%); type: functional
Penicillium digitatum [13] = assay: Fungicidal activity against TBZ-sensitive Penicillium digitatum infected Valencia oranges assessed as postharvest green mold incidence at 200 mg/L treated for 1 min at 50 degC at 20 hr after fungal conidial inoculation measured after 7 days of storage at 20 degC (water Rvb = 53.3%); type: functional; how it was run: as §3
Fruit [14] = assay: Drug residues in Citrus sinensis cvs. Valencia late (Valencia oranges) at 400 mg/L treated for 1 min at 40 degC postharvest measured after 10 days of storage at 17 degC in presence of 1% SBC by GC analysis; type: ADME; how it was run: as §1
Penicillium digitatum [15] = assay: as §5, with “1%” for “0.5%”, “93.3%)” for “100%)”; type: functional; how it was run: as §3
Penicillium digitatum [16] = assay: Fungicidal activity against Penicillium digitatum infected Valenica oranges assessed as fruit weight loss at 400 mg/L treated for 1 min at 40 degC postharvest at 20 hr after fungal conidial inoculation measured after 21 days of storage at 17 degC in presence of 2% SBC (water Rvb = 13.47%); type: functional
Fruit [17] = assay: Drug residues in Citrus sinensis cvs. Valencia late (Valencia oranges) at 600 mg/L treated for 1 min at 20 degC postharvest measured after 20 days of storage at 17 degC in presence of 1% SBC by GC analysis; type: ADME; how it was run: as §1
Fruit [18] = assay: Drug residues in Citrus sinensis cvs. Valencia late (Valencia oranges) at 400 mg/L treated for 1 min at 40 degC postharvest measured immediately post-drug treatment in presence of 2% SBC by GC analysis; type: ADME; how it was run: as §1
Penicillium digitatum [19] = assay: Fungicidal activity against TBZ-resistant Penicillium digitatum infected Valencia oranges assessed as postharvest green mold incidence at 400 mg/L treated for 1 min at 40 degC at 20 hr after fungal conidial inoculation measured after 7 days of storage at 20 degC (water Rvb = 90.0%); type: functional
Fruit surface [20] = assay: Drug residues on Citrus sinensis cvs. Salustiana (Salustiana oranges) fruit surface at 600 mg/L treated for 1 min at 20 degC postharvest measured after overnight incubation at 17 degC by GC analysis; type: ADME; how it was run: as §4
Cuticular wax = assay: Drug residues in Citrus sinensis cvs. Salustiana (Salustiana oranges) cuticular wax at 600 mg/L treated for 1 min at 20 degC postharvest measured after overnight incubation at 17 degC in presence of 2% SBC by GC analysis; type: ADME; how it was run: as §4
Penicillium digitatum [21] = assay: Fungicidal activity against Penicillium digitatum infected Valenica oranges assessed as fruit weight loss at 600 mg/L treated for 1 min at 20 degC postharvest at 20 hr after fungal conidial inoculation measured after 7 days of storage at 17 degC in presence of 0.5% SBC (water Rvb = 3.90%); type: functional

c1ccc2[nH]c(-c3cscn3)nc2c1 [THIABENDAZOLE]
Activity (Penicillium digitatum [1]): 8.85% | Drug uptake (Fruit [2]): 0.65 mg/kg | Activity (Penicillium digitatum [3]): 65% | Activity (Penicillium digitatum [4]): 78.3% | Drug uptake (Fruit [5]): 0.79 mg/kg | Activity (Penicillium digitatum [6]): 8.39% | Activity (Penicillium digitatum [7]): 0% | Activity (Penicillium digitatum [8]): 98.3% | Activity (Penicillium digitatum [9]): 3.3% | Drug uptake (Fruit surface [10]): 0.69 mg/kg | Activity (Penicillium digitatum [11]): 0% | Activity (Penicillium digitatum [12]): 31.7% | Activity (Penicillium digitatum [13]): 5.8% | Drug uptake (Fruit [14]): 0.7 mg/kg | Activity (Penicillium digitatum [15]): 5% | Activity (Penicillium digitatum [16]): 13.98% | Drug uptake (Fruit [17]): 1.4 mg/kg | Drug uptake (Fruit [18]): 0.74 mg/kg | Activity (Penicillium digitatum [19]): 55.8% | Drug uptake (Fruit surface [20]): 0.68 mg/kg | Drug uptake (Cuticular wax): 0.46 mg/kg | Activity (Penicillium digitatum [21]): 4.28%
